Assay results from ChEMBL document CHEMBL1777756, “Discovery of Novel Benzo[a]phenoxazine SSJ-183 as a Drug Candidate for Malaria” (ACS Med Chem Lett, 2010).
Activity calls are given as the source filed them. The rule behind the calls is not given here.

Legend:
[1] = Toxicity in rat at 1000 mg/kg by micronucleus test; type: organism-based; design: dose 1000 mg/kg; conditions: in vivo
In short: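 In vivo micronucleus test in rats dosed at 1000 mg/kg × 2.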

Mus musculus [2] = assay: Biodistribution in mouse eyes at 100 mg/kg, po administered as single dose; type: ADME, organism-based, Eye; design: dose 100 mg/kg, route oral; conditions: in vivo
In short: (§1)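 Mice received a single oral dose of 100 mg/kg. Urine, eyes and organs were then checked by eye for the purple/blue colour of the compound formulation.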

Plasmodium berghei [3] = assay: Antimalarial activity against Plasmodium berghei NK-65 infected in ICR mouse assessed as inhibition of parasitemia at 100 mg/kg, po administered as single dose on day 1 measured on day 4; type: functional
In short: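 Compound was formulated at 100 mg/kg in 5% glucose/10% ethanol or in 7% Tween 80/3% ethanol. The suspension was given as a single oral dose on day 1 to female ICR mice infected with P. berghei NK-65. Parasitemia was determined on day 4 after infection. Treated-group mean is expressed as percent difference from the control-group mean.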

Plasmodium berghei [4] = assay: Antimalarial activity against Plasmodium berghei ANKA infected in NMRI mouse assessed as survival days at 100 mg/kg, po administered as single dose; type: functional
In short: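 Female NMRI mice infected with P. berghei ANKA received a single oral dose of 100 mg/kg. Three independent experiments were run with 3 mice each. Mean survival days were averaged across the experiments.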

Plasmodium berghei [5] = assay: Antimalarial activity against Plasmodium berghei ANKA expressing green fluorescent protein infected in NMRI mouse assessed as survival days at 100 mg/kg, po qd administered for 3 consecutive days; type: functional
In short: (§2)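 Female NMRI mice infected with GFP-expressing P. berghei ANKA were dosed orally once daily for three consecutive days, 3 mice per dose level, in 2 to 3 independent experiments. Parasitemia was read on day 4 post-infection, and mean survival days were recorded along with the percentage of cured animals.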

Trypanosoma cruzi [6] = assay: Selectivity ratio of IC50 for Plasmodium falciparum K1 to IC50 for Trypanosoma cruzi; type: functional
Plasmodium berghei [7] = assay: Antimalarial activity against Plasmodium berghei str. ANKA infected in mouse assessed as cure rate at 100 mg/kg, po administered as three daily dose; type: functional, organism-based; design: dose 100 mg/kg
In short: (§3)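 Oral dosing once a day for three consecutive days to female NMRI mice infected with P. berghei GFP ANKA strain. n = 3 mice per dose, data from 2–3 independent experiments. Parasitemia inhibition read on day 4 postinfection. Mean survival days and the percentage of cured animals were recorded.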

Leishmania donovani [8] = assay: Selectivity ratio of IC50 for Plasmodium falciparum K1 to IC50 for Leishmania donovani; type: functional
Mus musculus [9] = assay: Phototoxicity against mouse at 300 mg/kg, po; type: organism-based; design: dose 300 mg/kg, route oral; conditions: in vivo
In short: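 Mice dosed orally at 300 mg/kg were assessed for phototoxicity.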

[10] = molecular target: D(3) dopamine receptor (Homo sapiens) (UniProt P35462); assay: Inhibition of human recombinant D3 receptor at 1 uM
In short: (§4)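 Binding assays were run against a panel of 80 receptors at 1 μM compound. Percent inhibition was read for human recombinant receptors.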

Plasmodium berghei [11] = assay: Antimalarial activity against Plasmodium berghei ANKA expressing green fluorescent protein infected in NMRI mouse assessed as cure rate at 30 mg/kg, po qd administered for 3 consecutive days; type: functional; in short: as §3
[12] = molecular target: T1, Adenosine receptor A3 (Homo sapiens) (UniProt P0DMS8); assay: Inhibition of human recombinant A3 receptor at 1 uM; in short: as §4
T1 sequence (whole entry): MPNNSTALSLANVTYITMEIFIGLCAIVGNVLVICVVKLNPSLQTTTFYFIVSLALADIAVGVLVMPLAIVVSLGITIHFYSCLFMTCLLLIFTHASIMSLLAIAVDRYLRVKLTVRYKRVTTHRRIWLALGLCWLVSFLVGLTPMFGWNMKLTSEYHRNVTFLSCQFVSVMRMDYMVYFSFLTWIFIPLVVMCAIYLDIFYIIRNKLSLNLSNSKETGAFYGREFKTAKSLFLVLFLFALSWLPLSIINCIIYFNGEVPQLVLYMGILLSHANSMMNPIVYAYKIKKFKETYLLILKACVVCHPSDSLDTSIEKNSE

[13] = Selectivity ratio of IC50 for Plasmodium falciparum K1 to IC50 for Trypanosoma brucei rhodesiense; type: functional
[14] = Terminal-half life in iv dosed Sprague-Dawley rat; type: ADME, organism-based; conditions: in vivo, read-out: beta t1/2 (converted)
In short: (§5)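 Male Sprague–Dawley rats received 2.8 mg/kg intravenously or 21.5 mg/kg orally, and the plasma concentration–time profile was followed. Oral bioavailability and terminal half-life after iv dosing were derived.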

Leishmania donovani [15] = assay: Antiparasitic activity against Leishmania donovani; type: functional, organism-based
Plasmodium falciparum = assay: Antimalarial activity against chloroquine and pyrimethamine resistant Plasmodium falciparum K1; type: functional, organism-based
In short: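 IC50 was determined in vitro against the chloroquine- and pyrimethamine-resistant P. falciparum K1 strain. Values are the mean of two independent assays.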

[16] = Selectivity index, ratio of IC50 for rat L6 cells to IC50 for Plasmodium falciparum K1; type: toxicity, cell-based; conditions: read-out: Ratio IC50
In short: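 Selectivity index is IC50 against L-6 cells divided by IC50 against chloroquine/pyrimethamine-resistant P. falciparum K1. Each IC50 is the mean of two independent assays.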

Blood = assay: Cytotoxicity in G6PD-deficient human blood assessed as hemolysis; type: tissue-based
Mus musculus [17] = assay: Toxicity in NMRI mouse infected with Plasmodium berghei ANKA expressing green fluorescent protein assessed as lethality at 2000 mg/kg, po qd administered for 3 consecutive days; type: organism-based; design: dose 2000 mg/kg, route oral; conditions: in vivo
[18] = Oral bioavailability in Sprague-Dawley rat; type: ADME, organism-based; conditions: in vivo; in short: as §5
Plasmodium berghei [19] = assay: Antimalarial activity against Plasmodium berghei ANKA expressing green fluorescent protein infected in NMRI mouse assessed as survival days at 10 mg/kg, po qd administered for 3 consecutive days; type: functional; in short: as §2
[20] = tested on: Trypanosoma brucei rhodesiense; assay: Antiparasitic activity against Trypanosoma brucei rhodesiense; type: functional, organism-based
Plasmodium berghei [21] = assay: Antimalarial activity against Plasmodium berghei ANKA infected in NMRI mouse at 100 mg/kg, po administered as single dose; type: functional
In short: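 Female NMRI mice infected with P. berghei ANKA strain were given a single oral dose of 100 mg/kg. Three independent experiments were run with n = 3 mice per experiment. Inhibition of parasitemia and mean survival days are averaged across the experiments.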

Plasmodium berghei [22] = assay: Antimalarial activity against Plasmodium berghei ANKA expressing green fluorescent protein infected in NMRI mouse assessed as growth inhibition at 10 mg/kg, po qd administered for 3 consecutive days measured on day 4 post parasitic infection; type: functional; conditions: 96 h, read-out: GI; in short: as §3
Plasmodium berghei [23] = assay: Antimalarial activity against Plasmodium berghei ANKA expressing green fluorescent protein infected in NMRI mouse assessed as cure rate at 100 mg/kg, po qd administered for 3 consecutive days; type: functional; in short: as §3
Plasmodium berghei [24] = assay: Antimalarial activity against Plasmodium berghei ANKA expressing green fluorescent protein infected in NMRI mouse assessed as survival days at 30 mg/kg, po qd administered for 3 consecutive days; type: functional; in short: as §2
Plasmodium berghei [25] = assay: Antimalarial activity against Plasmodium berghei NK-65 infected in ICR mouse assessed as survival days at 100 mg/kg, po administered as single dose (reference value: 6 days); type: functional
In short: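 Female ICR mice infected with P. berghei NK-65 received a single oral dose of 100 mg/kg on day 1. The compound was given as a suspension in 5% glucose/10% ethanol or in 7% Tween 80/3% ethanol. Parasitemia was read on day 4 as percent reduction relative to untreated controls, and mean survival days were recorded.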

[26] = Biodistribution in mouse urine at 100 mg/kg, po administered as single dose; type: ADME, organism-based; design: dose 100 mg/kg, route oral; conditions: in vivo; in short: as §1
Plasmodium berghei [27] = assay: Antimalarial activity against Plasmodium berghei ANKA expressing green fluorescent protein infected in NMRI mouse assessed as growth inhibition at 30 mg/kg, po qd administered for 3 consecutive days measured on day 4 post parasitic infection; type: functional; conditions: 96 h, read-out: GI; in short: as §3
Trypanosoma cruzi [28] = assay: Antiparasitic activity against Trypanosoma cruzi; type: functional, organism-based
Plasmodium berghei [29] = assay: Antimalarial activity against Plasmodium berghei ANKA expressing green fluorescent protein infected in NMRI mouse assessed as growth inhibition at 100 mg/kg, po qd administered for 3 consecutive days measured on day 4 post parasitic infection; type: functional; conditions: 96 h, read-out: GI; in short: as §3
[30] = Toxicity in S9 fraction at 2 uM by micronucleus test; type: subcellular; conditions: s9, 2 µM
In short: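 In vitro micronucleus test at 2.0 μM, run both without and with S9.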

[31] = Toxicity in S9 fraction at 1000 uM by chromosomal aberration test; type: subcellular; conditions: s9, 1000 µM
In short: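 Chromosome aberration test at 1000 μM, run both without and with S9 metabolic activation.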

L6 = assay: Cytotoxicity against rat L6 cells; type: cell-based
In short: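 Cytotoxicity was tested against L-6 rat myoblasts, with IC50 determined. Values are the mean of two independent assays.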

Sequence of D(3) dopamine receptor (Homo sapiens) (P35462 whole entry): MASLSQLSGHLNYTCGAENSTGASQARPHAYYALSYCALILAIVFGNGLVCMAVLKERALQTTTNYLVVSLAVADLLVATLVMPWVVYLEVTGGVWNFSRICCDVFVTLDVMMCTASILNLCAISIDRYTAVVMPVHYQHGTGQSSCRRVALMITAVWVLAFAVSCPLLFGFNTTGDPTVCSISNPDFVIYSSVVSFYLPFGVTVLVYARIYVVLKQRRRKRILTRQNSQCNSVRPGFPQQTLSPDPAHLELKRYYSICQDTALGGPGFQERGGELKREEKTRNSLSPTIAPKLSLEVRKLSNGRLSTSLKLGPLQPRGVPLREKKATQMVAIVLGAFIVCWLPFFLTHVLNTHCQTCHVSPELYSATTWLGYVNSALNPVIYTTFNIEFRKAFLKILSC

In the case of `CCN(CC)c1ccc2nc3c4ccccc4/c(=N\c4ccncc4)cc-3oc2c1`, the Activity [1] is reported as “Non-toxic”, the Drug uptake (Mus musculus [2]) is reported as “Not Active” and the inhibition in vivo at 100 mg/kg (Plasmodium berghei [3]) is reported as greater than 99.9%. It also gave an MSD (Plasmodium berghei [4]) of 16 days, an MSD (Plasmodium berghei [5]) greater than 30 days and a Ratio IC50 (Trypanosoma cruzi [6]) greater than 1000. The Activity (Plasmodium berghei [7]) was “Active”, the Ratio IC50 (Leishmania donovani [8]) was greater than 1000 and the Activity (Mus musculus [9]) was “Non-toxic”. The inhibition [10] was 80%, the Activity (Plasmodium berghei [11]) was 78% and the inhibition [12] was 80%. For the same molecule, the Ratio IC50 [13] was greater than 1000, the half-life [14] was 5.5 h and the IC50 (Leishmania donovani [15]) was 6.5 µM. The IC50 (Plasmodium falciparum) was 0.0076 µM, the selectivity ratio [16] was 7330 and the Activity (Blood) was “Non-toxic”. The Activity (Mus musculus [17]) was “Non-toxic”, the bioavailability [18] was 30% and the MSD (Plasmodium berghei [19]) was 4 days. The IC50 [20] was 36 µM, the inhibition in vivo at 100 mg/kg (Plasmodium berghei [21]) was 99% and the inhibition in vivo at 10 mg/kg (Plasmodium berghei [22]) was 26%. It also gave an Activity (Plasmodium berghei [23]) of 100%, an MSD (Plasmodium berghei [24]) of 27.2 days and an MSD (Plasmodium berghei [25]) of 14.6 days. The Drug uptake [26] was “Not Active”, the inhibition in vivo at 30 mg/kg (Plasmodium berghei [27]) was 99% and the IC50 (Trypanosoma cruzi [28]) was 11.3 µM. The inhibition in vivo at 100 mg/kg (Plasmodium berghei [29]) was greater than 99.9%, the Activity [30] was “Non-toxic” and the Activity [31] was “Non-toxic”. It also gave an IC50 (L6) of 55.7 µM.
